The target in series [1] is Epidermal growth factor receptor (Homo sapiens, UniProt P00533, L858R/T790M). In words: Inhibition of human recombinant cytoplasmic GST-tagged EGFR T790M/L858R double mutant (668 to 1210 residues) expressed in baculovirus using TK-substrate-biotin preincubated for 15 mins followed by substrate addition measured after 60 mins by FRET-based Z'-Lyte assay.
Series [2] concerns NCI-H1975. Description: Antiproliferative activity against human NCI-H1975 cells harboring EGFR L858R/T790M double mutant. It is filed as functional, cell-based. An outline of the steps: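 A431 was grown in EMEM with 10% FBS; HCC827 and NCI-H1975 were grown in RPMI-1640 with 10% FBS. Cell viability experiments were repeated at least three times.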
Series [3] addresses Epidermal growth factor receptor (Homo sapiens, UniProt P00533). Description: Inhibition of human recombinant cytoplasmic GST-tagged EGFR (668 to 1210 residues) expressed in baculovirus using TK-substrate-biotin preincubated for 15 mins followed by substrate addition measured after 60 mins by FRET-based Z'-Lyte assay.
For series [4], the system named is HCC827. Description: Antiproliferative activity against human HCC827 cells harboring EGFR E746-A750 deletion mutant. It is filed as functional, cell-based.
Series [5] concerns A-431. Description: Antiproliferative activity against human A431 cells harboring wild-type EGFR. The series is classed as functional, cell-based.
Series [6] has as its target Epidermal growth factor receptor (Homo sapiens, UniProt P00533, L858R). Description: Inhibition of human recombinant cytoplasmic GST-tagged EGFR L858R mutant expressed in baculovirus using TK-substrate-biotin preincubated for 15 mins followed by substrate addition measured after 60 mins by FRET-based Z'-Lyte assay.
The species named for series [7] is Homo sapiens. Description: Selectivity ratio of IC50 for human recombinant cytoplasmic GST-tagged EGFR (668 to 1210 residues) to IC50 for human recombinant cytoplasmic GST-tagged EGFR T790M/L858R double mutant (668 to 1210 residues). An outline of the steps: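 HTRF kinase assay on wild-type EGFR and the T790M/L858R mutant, with TK-substrate-biotin, ATP, 1 mM DTT, 1 mM MnCl2 and 5 mM MgCl2. Serially diluted compounds in 1% DMSO were preincubated with kinase for 15 min. The reaction was started with ATP plus substrate, run 60 min at room temperature, then stopped with Strep-XL665/TK Ab-Cryptate and read after 1 h. Run in duplicate, at least three independent IC50 determinations.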

Series [8] in a line: Half life in rat liver microsomes. The series is classed as ADME, microsome. (Liver microsomes are a subcellular fraction often used to study metabolism.)
Series [9] can be described thus: Half life in mouse liver microsomes. It is filed as ADME, microsome.
A short description of series [10]: Oral bioavailability in Sprague-Dawley rat at 10 mg/kg administered via gavage after 24 hrs by LC-MS/MS analysis. The series is classed as ADME, organism-based. To be noted: in vivo. The method, boiled down: (§1)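 Male Sprague-Dawley rats (200-240 g) received 1 mg/kg by tail-vein injection in 2% DMSO, 20% PEG400 and 78% buffered saline, or 10 mg/kg by oral gavage in 0.5% methylcellulose. Orbital sinus blood was drawn into heparinized tubes at 2, 5, 15 and 30 min and at 1, 2, 4, 8, 12 and 24 h, then centrifuged. Plasma was measured by LC/MS/MS in SRM mode, with non-compartmental analysis.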

Series [11] in a line: Intrinsic clearance in rat hepatocytes assessed per million cells. It is filed as ADME, cell-based, Hepatocyte.
Series [12] in a line: Intrinsic clearance in monkey liver microsomes. The series is classed as ADME, Macaca mulatta, microsome. To be noted: rhesus monkey, read-out: CLH.
Series [13] can be described thus: Half life in dog liver microsomes. It is filed as ADME, Canis lupus familiaris, microsome.
A short description of series [14]: Half life in rat hepatocytes. It is filed as ADME, cell-based, Hepatocyte.
Series [15] can be described thus: MRT in Sprague-Dawley rat at 1 mg/kg, iv by LC-MS/MS analysis. The series is classed as ADME, organism-based. To be noted: in vivo. The method, boiled down:
as §1

Series [16] can be described thus: Intrinsic clearance in mouse liver microsomes. The series is classed as ADME, microsome. To be noted: read-out: CLH.
Series [17] is described as follows: Half life in monkey liver microsomes. It is filed as ADME, Macaca mulatta, microsome. To be noted: rhesus monkey.
Series [18] can be described thus: Half life in human hepatocytes. The series is classed as ADME, cell-based, Hepatocyte.
The nature of series [19]: Cmax in Sprague-Dawley rat at 10 mg/kg, po administered via gavage after 24 hrs by LC-MS/MS analysis. It is filed as ADME, organism-based. More on the design: dose 10 mg/kg, route oral. To be noted: in vivo. An outline of the steps: as §1
Series [20] in a line: Half life in Sprague-Dawley rat at 1 mg/kg, iv by LC-MS/MS analysis. The series is classed as ADME, organism-based. To be noted: in vivo. The method, boiled down:
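Male Sprague-Dawley rats (200-240 g) were dosed either by tail vein at 1 mg/kg in 2% DMSO/20% PEG400/78% buffered saline or by oral gavage at 10 mg/kg in 0.5% methylcellulose. Blood was drawn by orbital sinus puncture at 2 min to 24 h into heparin, and plasma was analysed by LC/MS/MS in SRM mode. Parameters came from non-compartmental analysis.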

A short description of series [21]: Tmax in Sprague-Dawley rat at 10 mg/kg, po administered via gavage by LC-MS/MS analysis. It is filed as ADME, organism-based. To be noted: in vivo. The method, boiled down: as §1
A short description of series [22]: Intrinsic clearance in rat liver microsomes. To be noted: read-out: CLH. The series is classed as ADME, microsome.
Series [23] in a line: MRT in Sprague-Dawley rat at 10 mg/kg, po administered via gavage by LC-MS/MS analysis. To be noted: in vivo. The series is classed as ADME, organism-based. The method, boiled down:
as §1

Series [24] is described as follows: Clearance in Sprague-Dawley rat at 1 mg/kg, iv after 24 hrs by LC-MS/MS analysis. The series is classed as ADME, organism-based. To be noted: in vivo. The method, boiled down:
as §1

Series [25] can be described thus: Intrinsic clearance in dog liver microsomes. It is filed as ADME, Canis lupus familiaris, microsome. To be noted: read-out: CLH.

Bounds are passed on as bounds.

Chain of Epidermal growth factor receptor (Homo sapiens, UniProt P00533, L858R/T790M) (P00533 25-1210 T790M/L858R limits assumed): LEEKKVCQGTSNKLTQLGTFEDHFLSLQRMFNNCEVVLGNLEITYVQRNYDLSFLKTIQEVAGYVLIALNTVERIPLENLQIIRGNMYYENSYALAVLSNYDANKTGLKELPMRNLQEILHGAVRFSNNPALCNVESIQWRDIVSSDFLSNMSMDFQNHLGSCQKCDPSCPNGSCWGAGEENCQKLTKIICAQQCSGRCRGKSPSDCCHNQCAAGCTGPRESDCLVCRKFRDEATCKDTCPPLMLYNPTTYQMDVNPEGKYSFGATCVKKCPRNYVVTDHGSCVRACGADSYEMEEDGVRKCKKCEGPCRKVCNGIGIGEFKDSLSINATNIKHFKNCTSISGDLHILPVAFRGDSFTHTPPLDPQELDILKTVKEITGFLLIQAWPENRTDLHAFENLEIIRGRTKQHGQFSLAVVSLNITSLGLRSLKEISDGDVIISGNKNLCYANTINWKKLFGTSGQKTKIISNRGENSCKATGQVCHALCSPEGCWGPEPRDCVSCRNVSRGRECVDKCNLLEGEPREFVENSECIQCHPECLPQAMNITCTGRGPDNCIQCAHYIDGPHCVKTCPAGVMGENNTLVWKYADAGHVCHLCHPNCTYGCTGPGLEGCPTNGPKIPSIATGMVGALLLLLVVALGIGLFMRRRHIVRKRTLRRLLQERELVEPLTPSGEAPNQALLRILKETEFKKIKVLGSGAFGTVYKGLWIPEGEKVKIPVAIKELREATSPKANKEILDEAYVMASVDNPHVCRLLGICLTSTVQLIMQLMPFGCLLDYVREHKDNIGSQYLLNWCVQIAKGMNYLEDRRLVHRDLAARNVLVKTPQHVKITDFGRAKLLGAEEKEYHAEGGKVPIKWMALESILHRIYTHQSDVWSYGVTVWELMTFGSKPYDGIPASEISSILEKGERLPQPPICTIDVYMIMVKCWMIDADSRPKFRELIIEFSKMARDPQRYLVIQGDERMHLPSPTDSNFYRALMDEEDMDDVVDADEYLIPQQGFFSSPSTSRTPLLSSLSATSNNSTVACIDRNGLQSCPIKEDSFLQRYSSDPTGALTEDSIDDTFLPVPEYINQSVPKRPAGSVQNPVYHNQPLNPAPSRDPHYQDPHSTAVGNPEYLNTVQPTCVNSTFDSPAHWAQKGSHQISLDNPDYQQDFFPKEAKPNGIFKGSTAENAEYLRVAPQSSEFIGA
Chain of Epidermal growth factor receptor (Homo sapiens, UniProt P00533) (P00533 whole entry, the tested form may be a part): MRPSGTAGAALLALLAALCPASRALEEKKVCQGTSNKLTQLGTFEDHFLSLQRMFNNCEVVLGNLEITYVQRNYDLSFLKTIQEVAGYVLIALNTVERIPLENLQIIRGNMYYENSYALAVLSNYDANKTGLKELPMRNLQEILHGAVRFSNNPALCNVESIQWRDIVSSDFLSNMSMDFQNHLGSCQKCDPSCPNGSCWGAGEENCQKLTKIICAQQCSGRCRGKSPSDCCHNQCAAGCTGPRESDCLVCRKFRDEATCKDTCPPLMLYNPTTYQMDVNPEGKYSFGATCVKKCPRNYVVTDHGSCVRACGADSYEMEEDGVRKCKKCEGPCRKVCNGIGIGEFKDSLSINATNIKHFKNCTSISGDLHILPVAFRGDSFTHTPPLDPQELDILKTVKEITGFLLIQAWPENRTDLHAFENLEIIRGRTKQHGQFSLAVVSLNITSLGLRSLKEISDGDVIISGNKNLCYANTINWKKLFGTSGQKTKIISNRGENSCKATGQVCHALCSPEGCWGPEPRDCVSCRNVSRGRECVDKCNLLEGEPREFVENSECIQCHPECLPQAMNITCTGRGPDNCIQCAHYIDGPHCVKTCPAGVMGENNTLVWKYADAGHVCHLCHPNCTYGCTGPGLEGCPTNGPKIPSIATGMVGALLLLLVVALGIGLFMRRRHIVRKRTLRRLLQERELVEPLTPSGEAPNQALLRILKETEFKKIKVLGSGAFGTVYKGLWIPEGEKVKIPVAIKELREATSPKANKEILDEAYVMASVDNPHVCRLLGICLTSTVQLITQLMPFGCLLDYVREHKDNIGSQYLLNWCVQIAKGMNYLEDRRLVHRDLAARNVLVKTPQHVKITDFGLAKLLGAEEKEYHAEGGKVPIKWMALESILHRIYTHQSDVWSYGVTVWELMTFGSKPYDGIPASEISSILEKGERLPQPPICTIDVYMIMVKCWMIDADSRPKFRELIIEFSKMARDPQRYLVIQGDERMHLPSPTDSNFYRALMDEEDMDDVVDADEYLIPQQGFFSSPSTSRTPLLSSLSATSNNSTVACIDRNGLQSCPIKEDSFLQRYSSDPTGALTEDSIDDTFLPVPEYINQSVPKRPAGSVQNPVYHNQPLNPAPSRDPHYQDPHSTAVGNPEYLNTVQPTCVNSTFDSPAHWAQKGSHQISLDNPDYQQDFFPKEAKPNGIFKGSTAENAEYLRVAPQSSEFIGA
Chain of Epidermal growth factor receptor (Homo sapiens, UniProt P00533, L858R) (P00533 25-1210 L858R limits assumed): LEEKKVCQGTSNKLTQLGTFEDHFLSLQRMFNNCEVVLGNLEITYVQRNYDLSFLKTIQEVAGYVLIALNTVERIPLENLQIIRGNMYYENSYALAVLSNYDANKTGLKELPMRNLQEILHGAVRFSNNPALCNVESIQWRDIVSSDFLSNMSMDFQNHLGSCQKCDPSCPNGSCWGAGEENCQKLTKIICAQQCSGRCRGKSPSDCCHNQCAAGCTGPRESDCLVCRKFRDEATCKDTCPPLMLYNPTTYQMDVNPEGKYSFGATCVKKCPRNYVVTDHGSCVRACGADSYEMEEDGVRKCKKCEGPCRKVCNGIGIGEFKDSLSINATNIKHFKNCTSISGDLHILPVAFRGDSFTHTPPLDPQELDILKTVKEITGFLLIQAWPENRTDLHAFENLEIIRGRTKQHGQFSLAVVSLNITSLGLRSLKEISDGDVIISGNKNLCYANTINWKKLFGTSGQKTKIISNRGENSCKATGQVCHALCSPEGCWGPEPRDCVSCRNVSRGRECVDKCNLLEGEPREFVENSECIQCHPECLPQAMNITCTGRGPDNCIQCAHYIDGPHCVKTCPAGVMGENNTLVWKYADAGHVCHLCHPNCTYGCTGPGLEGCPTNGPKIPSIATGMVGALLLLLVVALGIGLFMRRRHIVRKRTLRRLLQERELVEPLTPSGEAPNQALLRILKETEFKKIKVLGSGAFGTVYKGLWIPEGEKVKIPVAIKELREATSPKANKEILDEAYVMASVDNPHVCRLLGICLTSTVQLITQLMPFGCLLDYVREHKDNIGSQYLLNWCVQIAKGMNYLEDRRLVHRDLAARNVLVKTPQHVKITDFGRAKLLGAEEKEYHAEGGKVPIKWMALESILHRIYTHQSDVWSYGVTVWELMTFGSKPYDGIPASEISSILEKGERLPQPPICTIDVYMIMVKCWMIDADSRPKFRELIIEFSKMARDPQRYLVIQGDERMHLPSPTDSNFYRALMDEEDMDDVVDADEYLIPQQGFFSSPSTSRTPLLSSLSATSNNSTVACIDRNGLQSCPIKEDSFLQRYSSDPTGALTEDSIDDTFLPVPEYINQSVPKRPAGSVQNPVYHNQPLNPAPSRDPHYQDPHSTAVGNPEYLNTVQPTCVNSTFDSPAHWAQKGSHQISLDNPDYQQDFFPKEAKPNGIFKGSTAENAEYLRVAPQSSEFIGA

Consider `C=CC(=O)Nc1cc(Nc2nc(OC)cc(-c3cn(C)c4ccccc34)n2)c(OC)cc1N(C)CCN(C)C`, for which the 50% inhibitory concentration (IC50) in series [1] was 13 nM; in [2], 320 nM; in series [3] (read-out: IC50), 685 nM; in series [4] it was 1170 nM; in [5] it was above 10000 nM; in [6], 155 nM.
With `C=CC(=O)Nc1cc(Nc2nccc(-c3cn4c5c(cccc35)CCC4)n2)c(OC)cc1N1CCC(CN(C)C)C1` (stereo unspecified), the IC50 came out at 1.9 nM in series [1]; 99.9 nM in [2]; 8.8 nM in [3] (read-out: IC50); 71.7 nM in series [4]; 514 nM in series [5]; 4 nM in series [6].
As for `C=CC(=O)Nc1cc(Nc2cc(-c3cn(C)c4ccccc34)nc(OC)n2)c(OC)cc1N(C)CCN(C)C`, the IC50 in [1] is 10.9 nM; in [2], 210 nM; in [3] (read-out: IC50) it was 636 nM; in series [4], 925 nM; in series [5], above 10000 nM; in [6], 123 nM.
Consider `C=CC(=O)Nc1cc(Nc2nccc(-c3cn4c5c(cccc35)CCC4)n2)c(OC)cc1N1CCNC(=O)C1`, for which the figures for the IC50 in [1], in series [3] and in series [6] were 1230 nM, “Not Active” and 428 nM, respectively.
Turning to `C=CC(=O)Nc1cc(Nc2cc(-c3cn(C)c4ccccc34)nc(C)n2)c(OC)cc1N(C)CCN(C)C`, the results for the IC50 in series [1], in series [3] (read-out: IC50) and in [6] were 60.6 nM, 192 nM and 46.5 nM, respectively. In series [7], the Ratio IC50 was 3.2.
The matching figures for `C=CC(=O)Nc1cc(Nc2ncnc(-c3cn(C)c4ccccc34)c2F)c(OC)cc1N(C)CCN(C)C`: 94.8 nM, 32.1 nM, 9.9 nM and 0.34.
Regarding `C=CC(=O)Nc1cc(Nc2cc(-c3cn4c5c(cccc35)CCC4)ncn2)c(OC)cc1N(C)CCN(C)C`, the IC50 in series [1] was found to be 2.6 nM; in [2], 37.8 nM; in [3] (read-out: IC50), 3.1 nM; in series [4], 24.3 nM; in series [5], 122 nM; in [6], 1.2 nM.
`C=CC(=O)Nc1cc(Nc2cc(-c3cn4c5c(cccc35)CCC4)nc(OC)n2)c(OC)cc1N(C)CCN(C)C`: the IC50 in [1] turned out to be 22 nM; in series [3] (read-out: IC50) it was 543 nM; in [6], 181 nM.
In the case of `C=CC(=O)Nc1cc(Nc2nccc(-c3cn(C)c4ccccc34)n2)c(OC)cc1N(C)CCN(C)C` [OSIMERTINIB], the half-life in series [8] is 1.04 h; in series [9] it was […]; in series [13] it was 0.35 h; in series [14] it was 0.963 h; in [17], […]; in [18], […]. The half-life in [20] was […]. For the same compound, in series [10], the bioavailability was […]. This compound also came in with a CLH in series [11] of […]. Moreover, the CLint scaled in series [12] is […]; in [16] it was […]; in [22], […]; in [25], […]. For the same compound, in series [2], it took […] to reach half-maximal inhibition (IC50). For the same compound, the mean residence time (MRT) in series [15] is […]; in series [23] it was […]. The compound also registered a maximum concentration (Cmax) in series [19] of […]. Moreover, in series [21], the Tmax came to […]. In series [24], the clearance was […].
`C=CC(=O)Nc1cc(Nc2nccc(-c3cn4c5c(cccc35)CCC4)n2)c(OC)cc1N(C)CCO`: the IC50 amounted to 34.8 nM in series [1], 838 nM in series [3] (read-out: IC50) and 192 nM in series [6]. Besides, the Ratio IC50 in series [7] was found to be 24.1.
The matching figures for `C=CC(=O)Nc1cc(Nc2nccc(-c3cn4c5c(cccc35)CCC4)n2)c(OC)cc1N1CC(CCN(C)C)C1`: 11.8 nM, 251 nM, 14.5 nM and 21.3.
For `C=CC(=O)Nc1cc(Nc2nccc(-c3cn4c5c(cccc35)CCC4)n2)c(OC)cc1N1CC(CN(C)C)C1`, the IC50 came to 6.7 nM in [1]; 166 nM in [2]; 202 nM in [3] (read-out: IC50); 290 nM in series [4]; 1470 nM in series [5]; 11.6 nM in series [6].
On to `C=CC(=O)Nc1cc(Nc2nccc(-c3cn4c5c(cccc35)CCC4)n2)c(OC)cc1N1CCN(C)CC1`, for which the IC50 is 55.5 nM in [1], 877 nM in series [3] (read-out: IC50) and 64.3 nM in [6]. For the same compound, in series [7], the Ratio IC50 was 15.8.
The matching figures for `C=CC(=O)Nc1cc(Nc2nccc(-c3cn4c5c(cccc35)CCC4)n2)c(OC)cc1N(C)CCN(C)C(C)=O`: 188 nM, above 1000 nM, 386 nM and above 5.3.
In the case of `C=CC(=O)Nc1cc(Nc2nccc(-c3cn4c5c(cccc35)CCC4)n2)c(OC)cc1N1CC(N(C)C)C1`, the IC50 in [1] was determined as 4.9 nM; in [2] it was 143 nM; in series [3] (read-out: IC50) it was 63.9 nM; in series [4], 98.2 nM; in series [5], 1120 nM; in series [6], 13.6 nM.
Turning to `C=CC(=O)Nc1cc(Nc2cc(-c3cn(C)c4ccccc34)ncn2)c(OC)cc1N(C)CCN(C)C`, the IC50 in series [1] was determined as 1.6 nM; in series [2] it was 33.8 nM; in series [3] (read-out: IC50), 2.3 nM; in [4], 16.2 nM; in [5], 128 nM; in series [6], 2.2 nM.
As for `C=CC(=O)Nc1cc(Nc2nccc(-n3cc(C)c4ccccc43)n2)c(OC)cc1N(C)CCN(C)C`, the IC50 in [1] came out at 287 nM; in [3] (read-out: IC50), 715 nM; in series [6] it was 186 nM. For the same compound, the Ratio IC50 in [7] was 2.5.
As for `C=CC(=O)Nc1cc(Nc2nccc(-n3ncc4ccccc43)n2)c(OC)cc1N(C)CCN(C)C`, the IC50 in [1] was above 600 nM; in series [3] it was “Not Active”; in [6], above 600 nM.
As to `C=CC(=O)Nc1cc(Nc2ncnc(-c3cn(C)c4ccccc34)c2OC)c(OC)cc1N(C)CCN(C)C`, the figures for the half-maximal inhibitory concentration (IC50) in [1], in [3] (read-out: IC50) and in series [6] were 212 nM, 222 nM and 55.5 nM, respectively. The Ratio IC50 in series [7] was found to be 1.
On the same counts, the results for `C=CC(=O)Nc1cc(Nc2nccc(-c3cn4c5c(cccc35)CCC4)n2)c(OC)cc1N(C)CC(=O)N(C)C` are 278 nM, above 1000 nM, 498 nM and above 3.6.

A word on the IC50: it is the concentration that gives 50% inhibition. One may read the half-life as how long it takes for the measured level to halve. As a reminder, the bioavailability is the share of a dose that reaches the circulation, judged against a reference dose that is usually intravenous. For orientation: MRT means a mean duration of stay, worked out from the concentration-time curve. Broadly, the Cmax is the maximum level reached in the sampled fluid or tissue. For orientation: Tmax means the time from dosing to the highest level. By clearance is commonly meant the volume of plasma or blood freed of the substance per unit of time.

The values are drawn from ChEMBL document CHEMBL4052618, “Design, synthesis, SAR discussion, in vitro and in vivo evaluation of novel selective EGFR modulator to inhibit L858R/T790M double mutants” (Eur J Med Chem, 2017).
